# TAAR1 agonist – human TAAR1 agonists, primary screen, Fluo-8 calcium fluorescence, CHO RD-HGA16 cells. Trace amine-associated receptor 1 (Homo sapiens), Q96RJ0. vehicle wells 0%, saturating PEA agonist 100%. activation, % at 3 µM. hit rate 0.99% among 360,000;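 active = activation above the mean activation of all test compounds in the run plus 3 SD, cut at about 38% in these data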
# Target sequence (Q96RJ0 whole entry, looked up): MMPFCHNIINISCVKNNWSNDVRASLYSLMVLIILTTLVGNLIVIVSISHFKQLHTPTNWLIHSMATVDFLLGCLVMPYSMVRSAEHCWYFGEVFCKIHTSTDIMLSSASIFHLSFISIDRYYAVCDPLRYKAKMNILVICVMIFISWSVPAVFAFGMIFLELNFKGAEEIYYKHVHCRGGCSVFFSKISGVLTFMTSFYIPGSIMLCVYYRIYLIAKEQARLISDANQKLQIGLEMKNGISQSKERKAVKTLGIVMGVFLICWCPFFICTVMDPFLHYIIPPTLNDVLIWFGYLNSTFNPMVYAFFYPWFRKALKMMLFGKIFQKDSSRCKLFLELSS
#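 Assay system: CHO-derived RD-HGA16 cells with stable Gα16 and human TAAR1; timing: 17-24 h seeding, 75 min 37 °C dye, 30 min RT; read-out: % activation from peak over basal fluorescence ratio, DMSO-to-PEA scaled; measured by: kinetic Fluo-8 calcium fluorescence; benchmarks: low control DMSO, high control PEA (EC100); doses: 3 µM single concentration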
# TAAR1 antag – human TAAR1 antagonists, primary screen, Fluo-8 calcium fluorescence, CHO RD-HGA16 cells | Trace amine-associated receptor 1 (Homo sapiens), Q96RJ0 | antagonist | inhibition, % at 3 µM | hit rate 1.5% among 360,000 | AID 624466, 2012;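 active = inhibition above a per-plate cutoff, the mean inhibition of test compounds on that plate plus 3 SD, cut at about 49% in these data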;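 also: 0% = DMSO plus EC80 beta-PEA response and 100% = DMSO alone without agonist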
#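 Test system: CHO RD-HGA16 cells bearing hTAAR1 | Reagent: β-PEA, EC80 | Compound dosing: 3 µM, single point | Schedule: Dye loading 75 min at 37 °C, then 30 min room temperature | Signal: Calcium fluorescence with Fluo-8 | Evaluation: Percent inhibition of PEA-evoked calcium signal, max/basal emission ratio | Control set: DMSO-only wells and EC80 β-PEA-stimulated wells | Repeats: Singlicate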
# GPR7 antag – GPR7 receptor antagonists, primary screen, cell-based, fluorescence, single concentration. GPR7-expressing cells, fluorescence antagonist assay. inhibition, % at 4.4 µM. AID 1861, 2009. Neuropeptides B/W receptor type 1 (Homo sapiens), P48145. hit rate 1.1% among 290,000; in the data active = inhibition above about 16%, passing the limit was not always enough;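 also: cells stimulated with the agonist NPW; 0% = agonist with vehicle and 100% = vehicle without agonist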
# Target sequence (P48145 whole entry, looked up): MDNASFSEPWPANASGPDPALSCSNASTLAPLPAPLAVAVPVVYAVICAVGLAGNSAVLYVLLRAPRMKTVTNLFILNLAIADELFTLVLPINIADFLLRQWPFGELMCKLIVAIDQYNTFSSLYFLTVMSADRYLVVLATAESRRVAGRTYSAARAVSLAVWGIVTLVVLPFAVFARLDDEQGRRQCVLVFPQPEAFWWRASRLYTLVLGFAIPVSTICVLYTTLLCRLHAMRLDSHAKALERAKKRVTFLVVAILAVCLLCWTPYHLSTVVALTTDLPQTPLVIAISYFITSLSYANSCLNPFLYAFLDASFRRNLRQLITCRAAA
# OX1R antag-1 – antagonists of human orexin 1 receptor (OX1R). OX1R-expressing cells, FRET antagonist read-out. inhibition, % at 6.6 µM. hit rate 1.8% among 330,000. AID 485270, 2010; in the data active = inhibition mostly above about 38%, no sharp cut-off; inactive = mostly below about 40%;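 also: 0% = agonist challenge alone and 100% = reference antagonist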
# CHO parental Ca – ATP-evoked calcium signal inhibitors, parental CHO, primary screen, counter-screen for OX1R antagonist project, cell-based, fluorescence, Fluo-8 calcium dye; hit rate 0.63% among 330,000; inhibition, % at 5.6 µM; AID 463079, 2010; parental CHO-K1, ATP-induced calcium, Fluo-8 fluorescence;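 active = inhibition above that plate's mean sample inhibition plus 3 SD, cut at about 26% in these data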;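 also: 0% = ATP-challenged DMSO wells and 100% = DMSO wells without ATP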
#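 Assay system: parental CHO cells; Read-out basis: percent inhibition of ATP-evoked calcium rise, normalized to controls; Benchmarks: ATP and no-ATP DMSO wells; Compound dosing: single nominal dose of 5.6 µM per compound; Signal: Fluo-8 calcium dye fluorescence; Also added: ATP as calcium-mobilizing challenge; Repeats: singlicate.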
# OX1R antag-2 – OX1R (HCRTR1) antagonists, primary screen, fluorescence, CHO/OX1R cells, Fluo-8 calcium, orexin A; hit rate 0.43% among 330,000; inhibition, % at 5 µM; Orexin/Hypocretin receptor type 1 (Homo sapiens), O43613; AID 434989, 2010; Fluo-8 calcium fluorescence;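 active = inhibition above its plate's threshold, mean inhibition of all tested compounds on the plate plus 3 SD, cut at about 37% in these data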;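 also: 0% = orexin A challenge wells and 100% = SB-334867-A antagonist wells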
# Starred values were filed as active, the others as inactive; . = no result given. This is a sample that favours compounds with a hit; in the whole collection about 4.6% have one here.
SMILES,TAAR1 agonist,TAAR1 antag,GPR7 antag,OX1R antag-1,CHO parental Ca,OX1R antag-2
Cc1nn(-c2ccccc2)c(C)c1NC(=O)COC(=O)c1ccc(S(=O)(=O)C(F)F)cc1,16.0,48.6*,.,12.3,-12.7,-30.7
CSc1ccc(Cn2c(C)c(C(=O)NCc3ccccc3C(F)(F)F)sc2=O)cc1,2.3,51.7*,.,.,.,.
O=C(OCCOc1ccccc1Cl)c1ccc(-n2cnnn2)cc1,5.7,13.8,17.2*,10.5,4.7,-5.0
COc1ccc(Br)cc1C(=O)Nc1cccc(NC(=O)c2ccco2)c1,11.2,30.7,-15.6,44.2*,-8.7,-11.0
CCn1c(SCC(=O)NCCCN2CCCC2=O)nnc1-c1cccc(C)c1,1.3,-26.1,.,.,.,.
CCC1Sc2ccc(S(=O)(=O)CCC(=O)Nc3cccc(Br)c3)cc2NC1=O (centres undefined),6.8,48.9*,-8.2,6.0,-28.4,-13.9
CCCCN(C(=O)c1cc(=O)[nH]c2ccccc12)c1c(N)n(CCC)c(=O)[nH]c1=O,.,.,-12.2,80.4*,-7.6,-19.2
O=C(Nc1cccc(O)c1)c1noc2c1CCc1ccccc1-2,12.9,20.6,6.2,36.6*,-15.0,40.3
CCCCN1C(=O)/C(=C/C=C2/CC(C)(C)CN2C)SC1=S,25.7,17.2,4.8,28.7,47.5*,46.3*
NC(=O)c1cc(NC(=O)c2cc(Br)c(Br)s2)cc(C(N)=O)c1,2.9,-24.9,-12.3,21.6,-6.1,-0.3
N/C(=N\OC(=O)c1ccc([N+](=O)[O-])cc1Cl)c1ccccn1,0.9,-24.1,-5.7,53.8*,-16.0,-28.1
N#C/C(=C\c1ccc(N2CCOCC2)o1)C(=O)NCCc1ccccc1,40.6*,31.9,9.7,26.2,11.7,19.0
O=C(Nc1ccc(F)cc1)c1cc(-c2ccncc2)nc2c(Cl)cccc12,-0.3,-1.8,-27.2,19.3,-2.5,-25.9
O=C(NCc1ccccc1Br)c1cccc2c1C(=O)c1ccc(N3CCOCC3)cc1S2(=O)=O,.,.,.,1.0,-6.1,15.5
Cc1ccc(-n2sc3cc(F)ccc3c2=O)c(C)c1,48.6*,6.7,.,.,.,.
O=C(/C=C/c1ccccc1)NC(=S)NNC(=O)c1ccco1,43.0*,23.6,-9.7,23.2,9.5,4.1
CC(=O)c1cc(N2CCOCC2)ccc1[N+](=O)[O-],0.3,-5.9,5.7,.,.,.
COc1ccc(NC(=O)CN(C)C(=O)c2cc(-c3cccs3)nn2-c2ccccc2)cc1,8.8,54.6*,.,16.2,-1.9,-23.6
CCOC(=O)N1CCN(C(C(=O)NC2CCCC2)C(C)C)CC1 (centres undefined),1.6,10.4,.,.,.,.
O=C(O)c1cccc(-c2ccc(/C=N/Nc3ccc([N+](=O)[O-])cc3)o2)c1,43.9*,57.4*,10.9,12.1,32.7*,53.6*
Cc1nnc(N/N=C/c2c(Cl)cccc2Cl)n1N,-0.5,2.7,-1.7,61.1*,-4.8,-14.8
CSc1nn(CCC#N)c(=O)[nH]c1=O,5.9,-37.1,.,.,.,.
Cc1ccc(-c2nc(CS(=O)(=O)CC(=O)N3CCCCCC3)c(C)o2)cc1,-1.4,-41.8,1.4,19.0,-15.8,-21.3
CCCn1cnc2c(SCc3ccccc3Cl)nc(N)nc21,14.3,-24.5,.,.,.,.
COc1ccc(-c2ccc3c(=O)cc(-c4ccsc4)oc3c2)cn1,3.7,11.8,.,63.1*,-16.2,13.9
SMILES,TAAR1 agonist,TAAR1 antag,GPR7 antag,OX1R antag-1,CHO parental Ca,OX1R antag-2
Cn1cc(CNCc2ccc(OC(F)(F)F)cc2)c(-c2ccc3c(c2)OCCO3)n1,8.5,-13.1,8.3,33.3,40.4*,16.2
CCCCCN(C(=O)CCC(=O)OCc1cc(C)ccc1C)c1c(N)n(CCCC)c(=O)[nH]c1=O,0.8,-4.7,.,10.6,-17.4,-31.1
CCc1ccc(-c2cc(C)no2)cc1S(=O)(=O)NCCc1ccc(OC)c(OC)c1,0.8,-20.0,-1.8,42.8*,-12.8,7.4
CC1(Cc2ccccc2Cl)C(=O)Nc2cc(-c3ccccc3Cl)ccc21 (centres undefined),2.4,50.9*,.,.,.,.
O=S(=O)(Nc1cccc2ncccc12)c1cccs1,.,.,5.2,32.4,40.1*,26.8
S=c1[nH]nc(-c2ccncc2)n1/N=C/C(Cl)=C\c1ccccc1,52.4*,-13.4,6.4,42.5*,-19.2,-27.9
O=C(NCc1cccc(Cl)c1)c1cc(COc2ccc3ncccc3c2)on1,19.0,21.6,12.4,53.2,67.1*,41.7*
Cc1ccccc1-c1ccc2c(c1)[C@@H]1C[C@H](N(C)CC3CCCCC3)[C@H]([C@H](C)O)CN1CC2,4.0,-16.8,.,.,.,.
O=C(COC(=O)c1ccc(S(=O)(=O)N2CCCC2)cc1)Nc1ccccc1,10.0,-14.2,.,6.9,0.3,-3.8
CSCCC(NC(=O)c1ccc([N+](=O)[O-])cc1Cl)C(=O)OCC(=O)NC1CCCC(C)C1C (centres undefined),6.3,13.1,3.3,17.2,-22.2,-9.8
CNC12CCc3cc(OC)c(OC)c(c31)-c1cc3c(cc1C2)OCO3 (centres undefined),-1.6,-24.1,.,.,.,.
COc1ccnc(Oc2ccccc2)c1C(=O)N/C=N/OCc1ccccc1F,21.7,48.7*,6.1,11.8,-17.9,-26.5
O=C(Nc1cccc2cccnc12)c1cccc2ccccc12,3.3,-11.0,5.5,24.7,-20.2,-26.8
CCN(CC)c1ccc(/C=N/NC(=O)c2cccc(S(=O)(=O)Nc3ccccc3OC)c2)c(O)c1,3.9,10.9,-18.6,78.8*,-10.4,24.8
O=C1/C(=C/c2cccs2)CCC/C1=C\c1cccs1,-1.8,-20.7,-1.5,29.7,-15.9,-16.0
CC(=O)NCCNc1ccc([N+](=O)[O-])cc1C#N,1.0,-4.1,-9.1,67.1*,6.1,4.7
CCC(C)CN1C(=O)CN(S(C)(=O)=O)CC1(C)C(=O)NCc1ccccc1 (centres undefined),0.4,1.2,.,.,.,.
O=C(COC(=O)Cc1ccccc1[N+](=O)[O-])NNC(=O)c1ccc([N+](=O)[O-])cc1,3.3,-10.7,.,36.0*,-4.7,-12.9
COC(=O)/C(=C(O)\C=C\c1ccccc1[N+](=O)[O-])c1nc2ccccc2[nH]1,-3.1,14.4,-9.5,55.6*,-12.1,-23.1
CC(C)NC(=O)c1ccc(COc2ccc(C(C)(C)C)cc2)o1,20.0,16.9,11.6,4.3,65.8*,39.6
Cc1ccc(S(=O)(=O)/N=C2\C=C(NS(=O)(=O)c3ccccc3)C(=O)c3ccccc32)c(C)c1,3.1,-0.3,.,.,.,.
